Screens from PubChem.
Only some compounds are listed: those with a hit (about 3.8% of all), similar ones and a draw of the others.
ARNT-TACC3 inh: disruptors of human ARNT/TACC3 interaction. 390,000 compounds, 0.66% hits. AID 623870. AlphaScreen His-ARNT PAS-B/GST-TACC3 binding, luminescence; TACC3 fragment carries E629A point mutation. inhibition, % at 9.99 µM;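 active = mean inhibition of replicates at least 50% and at least half of replicates each reaching 50%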
DENV2 CPE: inhibitors of DENV2 cytopathic effect. DENV2-infected cells, cytopathic effect rescue, plate reader. CPE inhibition, % at 9.99 µM. 350,000 compounds, 1.7% hits. AID 651640; in the data active = CPE inhibition above about 20%, passing the limit was not always enough; tested in BHK-21 cells
SIRT5 block: sirtuin-5 (human) deacylase inhibition; inhibition, % at 15 µM; 330,000 compounds, 1.1% hits; Purified SirT5, succinyl-peptide AMC, trypsin-coupled fluorescence; AID 652115; Q9NXA8; in the data active = inhibition above about 15%
Target sequence (Q9NXA8 whole entry, looked up): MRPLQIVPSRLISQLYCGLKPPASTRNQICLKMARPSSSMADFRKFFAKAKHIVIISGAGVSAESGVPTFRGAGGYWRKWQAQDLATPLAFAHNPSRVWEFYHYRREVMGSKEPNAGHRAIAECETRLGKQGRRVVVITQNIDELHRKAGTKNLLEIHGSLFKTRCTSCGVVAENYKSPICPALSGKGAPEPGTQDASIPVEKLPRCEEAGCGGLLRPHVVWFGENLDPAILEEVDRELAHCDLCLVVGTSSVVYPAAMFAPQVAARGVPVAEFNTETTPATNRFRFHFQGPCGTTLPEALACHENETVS
Xi reactivation: activators of X-chromosome reactivation in mouse fibroblasts. AID 743238. 360,000 compounds, 0.055% hits. XiGFP mouse fibroblasts, % GFP-positive cells imaging, 3 d; cells co-treated with 5-aza-dC sensitizer; scaled so ellipticine positive control = 100%. activation, % at 7.58 µM;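 active = mean normalized replicate activation at least 10% and every replicate at or above 10%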
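Material: XiGFP fibroblasts, SV40-immortalized. Buffer or medium: DMEM plus 5-aza-dC sensitizer. Compound: single concentration per compound, delivered by pin transfer. Times: 3 days compound exposure. Controls: ellipticine 6 µM.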
FN deposit inh: fibronectin deposition inhibition; AH1F fibroblasts, Alexa488-fibronectin deposition fluorescence, overnight; inhibition, % at 12.6 µM; 350,000 compounds, 0.086% hits; AID 743247;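 active = mean inhibition across replicates of 30% or more, regardless of how many single replicates reach that level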
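Assay system: AH1F fibroblasts assembling fluorescent fibronectin matrix; Amount: 10000 AH1F cells per well; Buffer or medium: DMEM, 2% serum; Probe or stimulus: Alexa488-fibronectin, 24 nM final in well; Doses: single compound dose, delivered by pin transfer; Incubation: 1 h adhesion, overnight exposure; Measured by: fluorescence 485/525 nm; Read-out: fibronectin deposition inhibition.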
FGF22 binding: FGF22 (human) thermal shift binding; recombinant FGF22 thermal shift, SYPRO orange fluorescence; percent of sucrose octasulfate shift, DMSO zero; activity (Tm shift, normalised), % at 9.99 µM; 340,000 compounds, 1.5% hits; AID 651658;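 active = mean Tm shift, scaled 0 neutral to 100 positive control, at about 1.3% or above, every replicate too, limit read from the data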
Target sequence (Q9HCT0 whole entry, looked up): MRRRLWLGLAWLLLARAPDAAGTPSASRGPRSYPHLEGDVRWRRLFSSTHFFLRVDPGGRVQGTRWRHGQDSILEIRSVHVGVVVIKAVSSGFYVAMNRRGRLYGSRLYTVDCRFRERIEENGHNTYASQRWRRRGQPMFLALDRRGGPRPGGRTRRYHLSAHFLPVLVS
Of the large screens only hits and unclear results are named; the others gave an inactive call; ! = not active in a repeat.

O=S(=O)(c1ccc(NC(=S)Nc2ccc3c(c2)OCO3)cc1)N1CCOCC1	none (no result: DENV2 CPE, SIRT5 block, FGF22 binding)
Cc1noc(C)c1S(=O)(=O)N(C)C[C@H]1OCCCC[C@H](C)Oc2ccc(NC(=O)NC(C)C)cc2C(=O)N([C@H](C)CO)C[C@@H]1C	DENV2 CPE 102
COc1ccc2c(c1OC)C(=O)N(c1ccc(O)cc1)C2=O	FGF22 binding 43
Cc1ccc(C(O)c2ncc(-c3ccc4ccccc4c3)[nH]2)cc1 (centres undefined)	DENV2 CPE 75.8 (no result: ARNT-TACC3 inh)
C[C@H](CO)N1C[C@H](C)[C@H](CN(C)Cc2ccc(-c3ccccc3)cc2)Oc2cc(C#CC(C)(C)O)ccc2S1(=O)=O	SIRT5 block 20
COc1ccc(NC(=O)Nc2ccc3c(c2)C(=O)N([C@H](C)CO)C[C@H](C)[C@@H](CN(C)C(=O)Nc2ccc(F)cc2)OCCCC[C@@H](C)O3)cc1	none
Cc1cccc(-c2ccc([C@H]3[C@@H](CO)N4CCCCN(C(=O)c5ccncc5)C[C@H]34)cc2)c1	DENV2 CPE 20 (no result: FN deposit inh)
Cc1ccc(S(=O)(=O)NCCSc2nnnn2-c2cc(C)ccc2C)cc1	none (no result: ARNT-TACC3 inh, DENV2 CPE, SIRT5 block, Xi reactivation, FGF22 binding)
Cc1ccc(S(=O)(=O)Nc2ccc3c(c2)C(=O)N([C@H](C)CO)C[C@H](C)[C@H](CN(C)C(=O)Nc2ccccc2)O3)cc1	none (no result: ARNT-TACC3 inh, DENV2 CPE, SIRT5 block, FN deposit inh, FGF22 binding)
Cc1noc(C)c1S(=O)(=O)N(C)C[C@@H]1Oc2ccc(NC(=O)Cn3cnnn3)cc2CC(=O)N([C@H](C)CO)C[C@@H]1C	none (no result: FN deposit inh)
CC(C)NC(=O)N(C)C[C@@H]1OCCCC[C@H](C)Oc2ccc(NS(=O)(=O)c3ccc(Cl)cc3)cc2C(=O)N([C@H](C)CO)C[C@@H]1C	none
C[C@@H]1CN([C@H](C)CO)C(=O)c2cc(NC(=O)Nc3ccc4c(c3)OCO4)ccc2O[C@H]1CN(C)C(=O)Nc1ccc(C(F)(F)F)cc1	none
C[C@@H]1CCCCO[C@@H](CN(C)C(=O)NC2CCCCC2)[C@H](C)CN([C@H](C)CO)C(=O)c2cc(NS(=O)(=O)c3ccc(F)cc3)ccc2O1	none
O=C1C=C(Nc2cccnc2)c2ccccc2C1=O	ARNT-TACC3 inh 35
CCOc1c(Cl)cc(CNCC(C)C)cc1OC	none (no result: DENV2 CPE, SIRT5 block, Xi reactivation, FGF22 binding)
COc1ccc(C(=O)Nc2ccc3c(c2)OC[C@H](C)NC[C@@H](C)[C@@H](OC)CN(C)C3=O)cc1	none
Cc1ccc2nc(Cl)c(/C=N/Nc3nc(C)cc(C)n3)c(=O)n2c1	ARNT-TACC3 inh 46.4
CCOC(=O)c1ccc(S(=O)(=O)N2CCN(C(=O)c3nn(C)c(=O)c4ccccc34)CC2)cc1	FGF22 binding 43.1
Cc1ccccc1-c1nc(CS(=O)(=O)CC(=O)NCCN2CCOCC2)c(C)o1	none
O=C(C[C@@H]1CC[C@H]2[C@@H](COC[C@@H](O)CN2C(=O)Nc2cccc(Cl)c2)O1)N1CCCCC1	none
C[C@@H]1CN([C@@H](C)CO)C(=O)c2cc(C3=CCCC3)cnc2O[C@@H]1CN(C)C(=O)CN1CCOCC1	none
O=C(NCC[C@H]1CC[C@@H](NS(=O)(=O)c2ccc(F)cc2)[C@H](CO)O1)Nc1ccc(Cl)cc1	none
CO[C@@H]1CN(C)C(=O)c2ccc(NS(=O)(=O)c3cn(C)cn3)cc2OC[C@H](C)N(C)C[C@@H]1C	none (no result: DENV2 CPE)
COc1ccc2c3c(n(C)c2c1)[C@H](CO)N(C(=O)C1CCCC1)CC31CN(C(=O)Nc2cccc(F)c2)C1	none (no result: ARNT-TACC3 inh)
Cc1ccc2nc(-c3ccc(NC(=O)CSCC(=O)O)cc3)sc2c1	none
O=[N+]([O-])c1cc2c(cc1/C=N/n1c(-c3ccccn3)n[nH]c1=S)OCO2	ARNT-TACC3 inh 71 (no result: DENV2 CPE, SIRT5 block, FGF22 binding)
O=C(CCNS(=O)(=O)c1ccc(Cl)cc1)OCC(=O)N1CCN(C(=O)c2ccco2)CC1	FGF22 binding 13 (no result: ARNT-TACC3 inh)
C/C=C\C(=O)Nc1cccc(C2=NOC3(C2)C[C@@H](C(N)=O)N(C(=O)c2ccc(Cl)cc2)C3)c1 (some centres undefined)	none
COc1ccc(-c2csc3nc(C(C)C)oc(=O)c23)cc1OC	SIRT5 block 23.6 (no result: FGF22 binding)
O=C/C=C/c1ccc(/C=C/c2ccccc2)cc1	none (no result: ARNT-TACC3 inh, Xi reactivation, FN deposit inh)
COc1ccc(NC(=O)N(C)C[C@H]2Oc3ccc(NC(=O)NC(C)C)cc3C(=O)N([C@H](C)CO)C[C@H]2C)cc1	DENV2 CPE 34.4 (no result: FN deposit inh)
O=[N+]([O-])c1cc(CN2CCCC2)c2cccnc2c1O	ARNT-TACC3 inh 77 (no result: DENV2 CPE, SIRT5 block, Xi reactivation, FN deposit inh, FGF22 binding)
